Test results: ChEMBL document CHEMBL1136156, “A specific anti-Helicobacter pylori agent NE2001: synthesis and its effect on the growth of H. pylori” (2003)
≈ marks a conversion by molar mass, not a printed value.

Columns and labels:
Format in all cases: functional
Helicobacter pylori [1] = assay: Antibacterial activity against Helicobacter pylori ATCC 43504 was determined
Method in brief: (§1)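 Agar dilution MIC on Columbia agar with 7% defibrinated sheep blood. Compounds were dissolved in DMSO and serially diluted two-fold. Inoculum was grown 24 h at 37 °C in Brucella broth with 5% fetal bovine serum under microaerophilic gas (5% O2, 10% CO2, 85% N2) and adjusted to about 10^8 CFU/mL, then streaked onto ~2 cm squares. Plates were incubated microaerophilically for 3 days at 37 °C. MIC was the lowest concentration giving complete growth inhibition.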

Escherichia coli = assay: Antibacterial activity against Escherichia coli K-12 was determined
Method in brief: (§2)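 Agar dilution MIC on Mueller–Hinton agar for reference strains of other species. Compounds were dissolved in DMSO and serially diluted two-fold. Strains were stored at -80 °C before testing. MIC was taken as the minimum concentration completely inhibiting growth.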

Staphylococcus aureus = assay: Antibacterial activity against Staphylococcus aureus 209P JC was determined; method in brief: as §2
Helicobacter pylori [2] = assay: Antibacterial activity against Helicobacter pylori HP0017 was determined; method in brief: as §1
Helicobacter pylori [3] = assay: Antibacterial activity against Helicobacter pylori HP020 was determined
Method in brief: (§3)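 Agar dilution MIC on Columbia agar with 7% defibrinated sheep blood. Compounds dissolved in DMSO and serially diluted twofold. Inoculum was H. pylori grown 24 h at 37 °C in Brucella broth with 5% fetal bovine serum under microaerophilic gas (5% O2, 10% CO2, 85% N2), adjusted to about 10^8 CFU/mL and streaked by loop. Plates were incubated microaerophilically for 3 days at 37 °C. MIC taken as the lowest concentration giving complete growth inhibition.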

Morganella morganii = assay: Antibacterial activity against Morganella morganii was determined; method in brief: as §2
Helicobacter pylori [4] = assay: Antibacterial activity against Helicobacter pylori HP0018 was determined; method in brief: as §3
Enterococcus faecalis = assay: Antibacterial activity against Enterococcus faecalis was determined; method in brief: as §2
Helicobacter pylori [5] = assay: Antibacterial activity against Helicobacter pylori HP008 was determined; method in brief: as §1
Helicobacter pylori [6] = assay: Antibacterial activity against Helicobacter pylori HP007 was determined; method in brief: as §1
Helicobacter pylori [7] = assay: Antibacterial activity against Helicobacter pylori HP021 was determined; method in brief: as §1
Helicobacter pylori [8] = assay: Antibacterial activity against Helicobacter pylori HP0019 was determined; method in brief: as §1
Helicobacter pylori [9] = assay: Antibacterial activity against Helicobacter pylori HP022 was determined; method in brief: as §1
Helicobacter pylori [10] = assay: Antibacterial activity against Helicobacter pylori HP0016 was determined; method in brief: as §1
Klebsiella pneumoniae = assay: Antibacterial activity against Klebsiella pneumoniae was determined; method in brief: as §2
Helicobacter pylori [11] = assay: Antibacterial activity against Helicobacter pylori HP004 was determined; method in brief: as §3
Helicobacter pylori [12] = assay: Antibacterial activity against Helicobacter pylori HP001 was determined; method in brief: as §1
Helicobacter pylori [13] = assay: Antibacterial activity against Helicobacter pylori HP003 was determined; method in brief: as §1
[14] = system: Staphylococcus epidermidis; assay: Antibacterial activity against Staphylococcus epidermidis was determined; method in brief: as §2

Row | Structure (SMILES) | MIC (Helicobacter pylori [1]) [µg/mL] | MIC (Escherichia coli) [µg/mL] | MIC (Staphylococcus aureus) [µg/mL] | MIC (Helicobacter pylori [2]) [µg/mL] | MIC (Helicobacter pylori [3]) [µg/mL] | MIC (Morganella morganii) [µg/mL] | MIC (Helicobacter pylori [4]) [µg/mL] | MIC (Enterococcus faecalis) [µg/mL] | MIC (Helicobacter pylori [5]) [µg/mL] | MIC (Helicobacter pylori [6]) [µg/mL] | MIC (Helicobacter pylori [7]) [µg/mL] | MIC (Helicobacter pylori [8]) [µg/mL] | MIC (Helicobacter pylori [9]) [µg/mL] | MIC (Helicobacter pylori [10]) [µg/mL] | MIC (Klebsiella pneumoniae) [µg/mL] | MIC (Helicobacter pylori [11]) [µg/mL] | MIC (Helicobacter pylori [12]) [µg/mL] | MIC (Helicobacter pylori [13]) [µg/mL] | MIC [14] [µg/mL]
1 | Cc1ccc(CO)cc1 | > 64 | > 64 | > 64 | – | – | – | – | – | – | – | – | – | – | – | – | – | – | – | –
2 | O=C(O)c1ccc(-c2ccc(O)cc2)cc1 | > 64 | > 64 | > 64 | – | – | – | – | – | – | – | – | – | – | – | – | – | – | – | –
3 | COC(=O)c1ccc(-c2ccc(O)cc2)cc1 | > 64 | > 64 | > 64 | – | – | – | – | – | – | – | – | – | – | – | – | – | – | – | –
4 | NCc1ccc(C(=O)O)cc1 [AMINOMETHYLBENZOIC ACID] | > 64 | > 64 | > 64 | – | – | – | – | – | – | – | – | – | – | – | – | – | – | – | –
5 | CC1(C)S[C@@H]2[C@H](NC(=O)[C@H](N)c3ccc(O)cc3)C(=O)N2[C@H]1C(=O)O [AMOXICILLIN] | 0.05 (≈ 0.137 µM) | 1.6 (≈ 4.38 µM) | 0.2 (≈ 0.547 µM) | 0.025 (≈ 0.0684 µM) | 0.05 (≈ 0.137 µM) | > 100 | 0.05 (≈ 0.137 µM) | 0.78 (≈ 2.13 µM) | 0.05 (≈ 0.137 µM) | 0.05 (≈ 0.137 µM) | 0.025 (≈ 0.0684 µM) | 0.05 (≈ 0.137 µM) | 0.025 (≈ 0.0684 µM) | 0.05 (≈ 0.137 µM) | 50 (≈ 137 µM) | 0.05 (≈ 0.137 µM) | 0.025 (≈ 0.0684 µM) | 0.05 (≈ 0.137 µM) | 0.78 (≈ 2.13 µM)
6 | Cc1ncc([N+](=O)[O-])n1CCO [METRONIDAZOLE] | 64 (≈ 374 µM) | > 100 | > 100 | 64 (≈ 374 µM) | 128 (≈ 748 µM) | > 100 | 8 (≈ 46.7 µM) | > 100 | 32 (≈ 187 µM) | 16 (≈ 93.5 µM) | 32 (≈ 187 µM) | 32 (≈ 187 µM) | 16 (≈ 93.5 µM) | 32 (≈ 187 µM) | > 100 | 8 (≈ 46.7 µM) | 4 (≈ 23.4 µM) | 2 (≈ 11.7 µM) | > 100

Now from value to compound, other results behind:

Row | MIC (Helicobacter pylori [1]) [µg/mL] | MIC (Escherichia coli) [µg/mL] | MIC (Staphylococcus aureus) [µg/mL] | Structure (SMILES) | MIC (Helicobacter pylori [2]) [µg/mL] | MIC (Helicobacter pylori [3]) [µg/mL] | MIC (Morganella morganii) [µg/mL] | MIC (Helicobacter pylori [4]) [µg/mL] | MIC (Enterococcus faecalis) [µg/mL] | MIC (Helicobacter pylori [5]) [µg/mL] | MIC (Helicobacter pylori [6]) [µg/mL] | MIC (Helicobacter pylori [7]) [µg/mL] | MIC (Helicobacter pylori [8]) [µg/mL] | MIC (Helicobacter pylori [9]) [µg/mL] | MIC (Helicobacter pylori [10]) [µg/mL] | MIC (Klebsiella pneumoniae) [µg/mL] | MIC (Helicobacter pylori [11]) [µg/mL] | MIC (Helicobacter pylori [12]) [µg/mL] | MIC (Helicobacter pylori [13]) [µg/mL] | MIC [14] [µg/mL]
7 | 16 | > 64 | > 64 | Cl.N=C(N)NCc1ccc(C(=O)Oc2ccccc2)cc1 | – | – | – | – | – | – | – | – | – | – | – | – | – | – | – | –
8 | > 64 | > 64 | > 64 | Cl.N=C(N)NCc1ccc(C(=O)O)cc1 | – | – | – | – | – | – | – | – | – | – | – | – | – | – | – | –
9 | > 64 | > 64 | > 64 | Cl.N=C(N)NCc1ccc(C(=O)Nc2ccccc2)cc1 | – | – | – | – | – | – | – | – | – | – | – | – | – | – | – | –
10 | 0.8 | > 64 | > 64 | Cc1ccc(COC(=O)c2ccc(-c3ccc(OC(=O)c4ccc(CN=C(N)N)cc4)cc3)cc2)cc1.Cl | 1.6 | 0.8 | > 64 | 0.4 | > 64 | 0.8 | 0.8 | 0.8 | 1.6 | 0.8 | 0.8 | > 64 | 0.8 | 0.4 | 0.8 | > 64
11 | 8 (≈ 25.1 µM) | > 64 | > 64 | Cc1ccc(COC(=O)c2ccc(-c3ccc(O)cc3)cc2)cc1 | – | – | – | – | – | – | – | – | – | – | – | – | – | – | – | –
